In ChEMBL document CHEMBL1154334, “Effect of the structure of adenosine mimic of bisubstrate-analog inhibitors on their activity towards basophilic protein kinases” (Bioorg Med Chem Lett, 2009) one finds IC50 and Kd data, which are given here for eleven molecules.

Where a SMILES comes first, the peptide text is derived from it. [ ]: non-standard residue; d: D form. The star is where a group is joined. X1 = Nc1nccc(-c2ccc(C(=O)*)s2)n1; Ahx = NCCCCCC(=O)O A value given as a limit tells only on which side of the number the result lay.

The target in assay [1] is RAC-gamma serine/threonine-protein kinase (Homo sapiens, UniProt Q9Y243). Put plainly: Inhibition of PKBgamma in presence of 100 uM ATP. An outline of the steps: (§1)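 Kinetic phosphorylation assays with PKA catalytic subunit (PKAc) or PKB catalytic subunit (PKBc) at fixed ATP. ATP Km values taken as 20 for PKAc and 100 for PKBc.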
For assay [2], the target named is Rho-associated protein kinase 2 (Homo sapiens, UniProt O75116). The experiment in a line: Displacement of ARC583 from ROCK2.
In assay [3] the target is T1, cAMP-dependent protein kinase catalytic subunit alpha (Homo sapiens, UniProt P17612). The experiment in a line: Inhibition of PKACalpha in presence of 100 uM ATP. An outline of the steps:
as §1

The target in assay [4] is T1, cAMP-dependent protein kinase catalytic subunit alpha. Put plainly: Inhibition of PKACalpha in presence of […].

Chain of Rho-associated protein kinase 2 (O75116 whole entry): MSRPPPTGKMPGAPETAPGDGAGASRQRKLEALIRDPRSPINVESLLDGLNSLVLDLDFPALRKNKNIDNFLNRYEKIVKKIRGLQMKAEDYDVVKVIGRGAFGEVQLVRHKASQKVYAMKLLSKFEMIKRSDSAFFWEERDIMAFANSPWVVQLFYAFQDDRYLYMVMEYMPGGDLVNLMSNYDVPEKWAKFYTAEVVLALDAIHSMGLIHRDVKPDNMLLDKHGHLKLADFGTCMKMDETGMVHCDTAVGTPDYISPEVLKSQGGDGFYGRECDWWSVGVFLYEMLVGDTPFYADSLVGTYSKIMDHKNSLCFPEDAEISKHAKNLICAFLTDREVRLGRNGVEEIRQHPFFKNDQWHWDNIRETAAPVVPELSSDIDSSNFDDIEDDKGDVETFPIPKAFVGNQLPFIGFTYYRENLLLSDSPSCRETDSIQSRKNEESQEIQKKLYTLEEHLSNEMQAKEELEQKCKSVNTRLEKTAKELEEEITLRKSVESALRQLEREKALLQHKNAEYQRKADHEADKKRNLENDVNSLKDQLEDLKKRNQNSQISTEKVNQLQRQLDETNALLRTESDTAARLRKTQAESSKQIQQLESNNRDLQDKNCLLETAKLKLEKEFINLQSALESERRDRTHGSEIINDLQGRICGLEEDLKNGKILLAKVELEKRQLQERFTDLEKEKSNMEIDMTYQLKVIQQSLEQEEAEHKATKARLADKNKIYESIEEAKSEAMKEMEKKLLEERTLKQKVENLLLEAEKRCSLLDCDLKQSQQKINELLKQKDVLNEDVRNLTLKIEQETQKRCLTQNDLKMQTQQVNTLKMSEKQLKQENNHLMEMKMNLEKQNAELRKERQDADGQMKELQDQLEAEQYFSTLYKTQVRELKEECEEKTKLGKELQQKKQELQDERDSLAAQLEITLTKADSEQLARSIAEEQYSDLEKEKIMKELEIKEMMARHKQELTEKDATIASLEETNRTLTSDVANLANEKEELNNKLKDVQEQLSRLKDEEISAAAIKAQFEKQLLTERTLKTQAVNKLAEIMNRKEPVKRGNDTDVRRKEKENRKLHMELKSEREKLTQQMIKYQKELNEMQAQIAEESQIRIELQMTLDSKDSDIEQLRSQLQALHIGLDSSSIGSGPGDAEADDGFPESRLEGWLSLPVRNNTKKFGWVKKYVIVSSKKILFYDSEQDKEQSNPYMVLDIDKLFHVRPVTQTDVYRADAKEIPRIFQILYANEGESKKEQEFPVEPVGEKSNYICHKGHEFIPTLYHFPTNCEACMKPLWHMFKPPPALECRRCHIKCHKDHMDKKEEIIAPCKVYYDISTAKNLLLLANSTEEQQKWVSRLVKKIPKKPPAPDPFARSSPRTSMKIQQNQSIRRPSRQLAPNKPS
Chain of RAC-gamma serine/threonine-protein kinase (Q9Y243 whole entry): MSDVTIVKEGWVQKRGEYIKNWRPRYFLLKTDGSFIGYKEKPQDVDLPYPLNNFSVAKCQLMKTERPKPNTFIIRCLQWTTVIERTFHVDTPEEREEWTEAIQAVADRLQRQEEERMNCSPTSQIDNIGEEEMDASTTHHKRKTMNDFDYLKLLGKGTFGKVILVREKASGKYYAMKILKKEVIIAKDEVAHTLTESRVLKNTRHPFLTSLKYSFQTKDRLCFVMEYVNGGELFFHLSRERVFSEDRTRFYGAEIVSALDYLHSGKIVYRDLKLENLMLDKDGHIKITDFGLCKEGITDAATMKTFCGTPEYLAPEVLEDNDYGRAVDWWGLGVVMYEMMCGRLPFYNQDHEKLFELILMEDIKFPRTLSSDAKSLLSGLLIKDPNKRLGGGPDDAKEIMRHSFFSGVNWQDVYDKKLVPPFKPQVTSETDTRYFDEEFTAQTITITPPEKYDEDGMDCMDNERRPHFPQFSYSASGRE

Consider `N=C(N)NCCC[C@@H](NC(=O)[C@@H](CCCNC(=N)N)NC(=O)CCCCCNC(=O)[C@@H](CCCCN)NC(=O)CCCCCNC(=O)Nc1ccc(C(N)=O)cc1)C(N)=O`, for which the IC50 in assay [1] worked out at 900 µM; in assay [3] (read-out: IC50), 240 µM. Besides, binding in assay [2] was put at a Kd of 6.1 µM.

As to `NCCCC[C@@H](NC(=O)CCCCCNC(=O)c1ccc(-c2ccnc(N)n2)s1)C(=O)NCCCCCC(=O)N[C@H](CCCN=C(N)N)C(=O)N[C@H](CCCN=C(N)N)C(=O)N[C@H](CCCN=C(N)N)C(=O)N[C@H](CCCN=C(N)N)C(=O)N[C@H](CCCN=C(N)N)C(=O)N[C@H](CCCN=C(N)N)C(N)=O` ({X1-Ahx}-[dK][Ahx][dR][dR][dR][dR][dR][dR]-NH2), the IC50 in assay [1] is 0.012 µM.

Consider `NCCCC[C@@H](NC(=O)CCCCCNC(=O)c1ccc(C(N)=O)cc1)C(=O)NCCCCCC(=O)N[C@H](CCCN=C(N)N)C(=O)N[C@H](CCCN=C(N)N)C(N)=O`, for which the results for the concentration for half-maximal inhibition (IC50) in assay [1] and in assay [3] (read-out: IC50) were 28 µM and 23 µM, respectively. Also, in assay [2], the affinity, expressed as Kd, was 0.177 µM.

For the molecule `N=C(N)NCCC[C@@H](NC(=O)[C@@H](CCCNC(=N)N)NC(=O)CCCCCNC(=O)[C@@H](CCCCN)NC(=O)CCCCCNC(=O)c1cn(-c2ncnc3[nH]cnc23)nn1)C(N)=O`, in assay [1], the IC50 is 27 µM. This molecule displayed an equilibrium dissociation constant (Kd) in assay [2] of 0.8 µM.

On to `NCCCC[C@@H](NC(=O)CCCCCNC(=O)c1cccc(-c2ccncc2)c1)C(=O)NCCCCCC(=O)N[C@H](CCCN=C(N)N)C(=O)N[C@H](CCCN=C(N)N)C(N)=O`, for which the half-inhibitory concentration (IC50) in assay [1] stood at 0.9 µM; in assay [3] (read-out: IC50), 0.39 µM. Moreover, in assay [2], the Kd turned out to be 0.0038 µM.

Take `NCCCC[C@@H](NC(=O)CCCCCNC(=O)c1cccc(-c2ccnc(N)n2)c1)C(=O)NCCCCCC(=O)N[C@H](CCCN=C(N)N)C(=O)N[C@H](CCCN=C(N)N)C(N)=O`: the values for the concentration for half-maximal inhibition (IC50) in assay [1] and in assay [3] (read-out: IC50) were 4.6 µM and 0.061 µM, respectively. For the same molecule, binding in assay [2] was put at a Kd of 0.036 µM.

With `N=C(N)NCCC[C@@H](NC(=O)[C@@H](CCCNC(=N)N)NC(=O)CCCCCNC(=O)[C@@H](CCCCN)NC(=O)CCCCCNC(=O)c1ccc(-c2ccnc(N)n2)s1)C(N)=O`, the values for the IC50 in assay [1] and in assay [4] were 0.27 µM and 0.082 µM, respectively. This molecule yielded a dissociation constant (Kd) in assay [2] of under 0.003 µM.

`NCCCC[C@@H](NC(=O)CCCCCNC(=O)c1ccccc1)C(=O)NCCCCCC(=O)N[C@H](CCCN=C(N)N)C(=O)N[C@H](CCCN=C(N)N)C(N)=O`: the values for the IC50 in assay [1] and in assay [3] (read-out: IC50) were 360 µM and 183 µM, respectively. For the same molecule, in assay [2], the dissociation constant (Kd) is 8 µM.

For `CC(=O)NCCCCCC(=O)N[C@H](CCCCN)C(=O)NCCCCCC(=O)N[C@H](CCCNC(=N)N)C(=O)N[C@H](CCCNC(=N)N)C(N)=O`, the concentration for half-maximal inhibition (IC50) in assay [1] is over 2000 µM; in assay [3], “Not Active”. The molecule also had a dissociation constant Kd in assay [2] of 123 µM.

For the molecule `NCCCC[C@H](NC(=O)[C@@H](CCCN=C(N)N)NC(=O)[C@@H](CCCN=C(N)N)NC(=O)[C@@H](CCCN=C(N)N)NC(=O)[C@@H](CCCN=C(N)N)NC(=O)[C@@H](CCCN=C(N)N)NC(=O)[C@@H](CCCN=C(N)N)NC(=O)CCCCCNC(=O)[C@@H](CCCCN)NC(=O)CCCCCNC(=O)c1ccc(-c2ccnc(N)n2)s1)C(N)=O`, the 50% inhibitory concentration (IC50) in assay [1] was found to be 0.042 µM; in assay [4] it was 0.0049 µM.

As to `NCCCC[C@@H](NC(=O)CCCCCNC(=O)[C@H]1O[C@@H](n2cnc3c(N)ncnc32)[C@H](O)[C@@H]1O)C(=O)NCCCCCC(=O)N[C@H](CCCN=C(N)N)C(=O)N[C@H](CCCN=C(N)N)C(N)=O`, the dissociation constant Kd in assay [2] is under 0.003 µM.

The IC50 is the midpoint of a concentration-inhibition curve. What is called Kd is the constant that tells how readily two partners part at equilibrium.
